# Compound activity from PubChem BioAssay.
# PMI act: activators of human phosphomannose isomerase | P34949 | purified human PMI, coupled resazurin fluorescence, 20 min; active compounds read high; 1 = vehicle control, 0 substrate-free wells | activation factor at 20 µM | 190,000 compounds, 0.005% hits;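 active means activation factor of 2 or more at 20 µM, relative to plate controls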
# Target sequence (P34949 whole entry, looked up): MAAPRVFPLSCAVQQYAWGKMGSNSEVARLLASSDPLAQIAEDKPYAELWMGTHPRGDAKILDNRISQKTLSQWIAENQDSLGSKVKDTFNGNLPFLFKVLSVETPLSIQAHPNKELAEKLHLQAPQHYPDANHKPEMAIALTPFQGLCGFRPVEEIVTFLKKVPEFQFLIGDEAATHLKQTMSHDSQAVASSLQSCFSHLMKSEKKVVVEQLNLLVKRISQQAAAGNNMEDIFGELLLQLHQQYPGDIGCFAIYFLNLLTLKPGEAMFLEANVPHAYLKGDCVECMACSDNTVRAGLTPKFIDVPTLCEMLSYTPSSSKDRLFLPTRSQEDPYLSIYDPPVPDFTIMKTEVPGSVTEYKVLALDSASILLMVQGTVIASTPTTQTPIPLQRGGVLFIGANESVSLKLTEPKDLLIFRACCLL
# PMI act satM6P: increases human PMI activity with near-saturating mannose 6-phosphate; P34949; coupled PMI enzyme assay, resazurin fluorescence, 20 min; active compounds read high; 1 = untreated enzyme, 0 = substrate-free blank; activation factor at 20 µM; 190,000 compounds, 0.34% hits; AID 1216;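 active means activation factor of 2 or more at 20 µM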
#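 test system = human PMI in coupled enzyme assay | medium = HEPES-buffered pH 7.4 with magnesium and detergent | also added = 1.0 mM mannose-6-phosphate substrate with 0.22 mM NADP+ | compound = 20 µM single dose | times = 20 min incubation at room temperature | measured by = resorufin fluorescence (Ex 544/Em 590 nm) from resazurin via diaphorase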
# GSH fluor: GSH bead compound fluorescence profile | GSH beads flow cytometry, compound fluorescence 488/530 nm; active compounds read high | fluorescence (KMESF) at 10 µM | AID 1776 | 190,000 compounds, 0.25% hits; in the data active means fluorescence above about 89;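 further: glutathione beads carrying GST-tagged Bcl family fusion proteins plus one bare bead set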
# Diaphorase act: diaphorase activation or chemical reduction counter-screen. Diaphorase/resazurin coupled assay, resorufin fluorescence, 16 min; active compounds read high; 1 = vehicle wells, 0 = NADH-free wells. activation factor at 20 µM. 190,000 compounds, 0.005% hits. AID 1229;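 active means diaphorase activity raised at least twofold by the compound at 20 µM; inactive means activation factor below 2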
#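 Assay system: Purified diaphorase enzyme from Clostridium kluyveri | Amount: Enzyme 0.07 U/mL final | Dosing: Compound 20 µM once, DMSO 1% | Timing: 16 min reaction at room temperature | Detection: Fluorescence, excitation 544 nm and emission 590 nm | Evaluation: Higher resorufin formation from activation or reduction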
# NCF1 inh: p47phox (human) inhibition; AID 1274; p47phox/p22phox peptide binding, fluorescence polarization, 2 h; 220,000 compounds, 0.53% hits; inhibition, % at 24.7 µM;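 active means inhibition above about 30%, limit read from the data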
# Avidin bead fluor: avidin bead compound fluorescence profile | 220,000 compounds, 0.38% hits | Avidin beads, compound fluorescence 488/530 nm, flow cytometry; active compounds read high | AID 1775 | fluorescence (KMESF) at 10 µM; in the data active means fluorescence above about 47
# Hits are given with their value; i = inactive; nt = not tested or not shown; + = active, no number. In the library only some 1.4% were active in any assay of this set; here they are far more common.
SMILES,PMI act,PMI act satM6P,GSH fluor,Diaphorase act,NCF1 inh,Avidin bead fluor
Cc1ccc(-n2c(=O)cc(N3CCc4ccccc4C3)[nH]c2=O)cc1,i,i,i,i,i,i
COc1ccc2nc3sc(C(=O)NCCN4CCc5ccccc5C4)cc3cc2c1,i,i,i,i,i,i
CC1=NOC(=O)/C1=C\c1ccc(-c2ccc(Br)cc2C(=O)O)o1,i,i,i,i,i,i
CC1N(O)C(C)(C)C(c2ccccc2)=[N+]1[O-] (centres undefined),i,i,103,i,i,i
CCCCn1c(SCC(=O)c2cc(OC)ccc2OC)nc2cc(S(N)(=O)=O)ccc21,i,i,260,i,i,i
CCOC(=O)c1c(NC(=O)OC)sc(C(=O)N(C)C)c1C,i,i,i,i,i,i
Cc1ccccc1Cn1c(=O)n(CCC(=O)NCc2ccc3c(c2)OCO3)c(=O)c2ccccc21,i,i,i,i,37,i
CCOc1ccc(-n2nc3c(=S)[nH]nc(C)c3c2C)cc1,i,i,i,i,i,i
CCCCn1c(N)c(C(=S)NC(=O)CC(C)(C)C)c(=O)n(C)c1=O,i,i,i,i,i,i
CCc1ccc2c(c1)c1nc(C)sc1n2CC(=O)OC,i,i,i,i,i,51
COc1cccc(OC)c1-c1nn2c(-c3cc(-c4ccccc4)n[nH]3)nnc2s1,i,i,nt,i,54,i
COc1cc(NC(=O)NCCN2CCN(c3ccc(Cl)cc3)CC2)ccc1C,i,i,i,i,i,i
COc1ccc(N2CCN(c3nc4ccccc4n3CC(=O)c3ccccc3)CC2)cc1,i,i,i,i,i,76
Cc1nn(CC#N)c(=O)n1-c1ccc(Cl)cc1,i,i,i,i,i,i
COC(=O)c1cc2c(ccn2-c2ccc(F)cc2)n1CC(C)C,i,i,i,i,i,i
Cc1ccc(CNC(=O)c2cc3c(C)nc4ccccc4c3o2)cc1,i,i,i,i,i,i
Cc1cc(C)c2c(=O)n(CC(=O)NCCCN3CCN(c4ccccc4F)CC3)sc2n1,i,i,i,i,51,i
COC(=O)c1ccccc1OCCCCN1CC(C)OC(C)C1 (centres undefined),i,i,i,i,i,173
CCCCCCN1C=C/C(=C\C=C(C#N)C#N)c2ccccc21,i,i,i,i,128,i
Cc1ccc(-c2cc(-c3ccccc3)c3c(N)c(S(C)(=O)=O)sc3n2)cc1,i,i,i,i,i,i
CCOC(=O)/C(C#N)=C/C=C1\C=Cc2ccccc2N1CC,i,i,i,i,124,i
COc1ccc(-c2cc(C(F)(F)F)n3nc(C(=O)O)nc3n2)cc1,i,i,i,i,65,i
Cc1c(NC(=S)N/N=C/C=C/c2ccccc2)c(=O)n(-c2ccccc2)n1C,nt,nt,nt,nt,i,i
COc1cccc(-c2nnc3sc(-c4ccccc4)nn23)c1,i,i,i,i,i,i
CCc1ccccc1-n1c(SCC(=O)NC)nnc1-c1cccnc1,i,i,i,i,i,i
SMILES,PMI act,PMI act satM6P,GSH fluor,Diaphorase act,NCF1 inh,Avidin bead fluor
O=Cc1ccc(N2CCCC2)c([N+](=O)[O-])c1,i,i,i,i,i,i
CC(C)c1ccccc1NC(=O)CNC(C)c1ccc(F)cc1 (centres undefined),i,i,i,i,i,i
CCOC(=O)C1=C(C)NC(=O)NC1c1ccc(Br)s1 (centres undefined),i,i,i,i,i,i
COC(=O)c1ccccc1NC(=O)C1CCCN(c2nnc(-n3cccc3)s2)C1 (centres undefined),i,i,i,i,i,i
CCOC(=O)Nc1c(C(=O)OC)[nH]c2cccc(OC)c12,i,i,i,i,i,57
COc1cc(C2C3=C(CCCC3=O)Nc3[nH]n(-c4ccccc4)c(=O)c32)ccc1OC(C)=O (centres undefined),i,2,i,i,i,i
Cc1ccc(-c2nn(C)c(=O)c3ccccc23)cc1CNC(=O)c1ccco1,i,i,i,i,i,i
O=C(CSC1CC(=O)N(c2ccc(C(=O)O)cc2)C1=O)Nc1ccc(Cl)cc1 (centres undefined),i,i,i,i,i,117
CCOCCCNC(=S)N1CCCN(c2nc3cc(C)ccc3cc2C#N)CC1,i,2.3,i,i,i,i
CC(C)C(c1nnnn1Cc1ccc2c(c1)OCO2)N1CCN(C)CC1 (centres undefined),i,i,i,i,i,i
C=CCN1C=C/C(=C\C=C(C#N)C#N)c2ccccc21,i,i,i,i,83,i
COC(=O)c1nnn(Cc2ccccc2)c1N,i,i,i,i,i,i
Nc1c(C2=NCCO2)nnn1Cc1ccccc1,i,i,i,i,44,i
Cc1cc(=O)oc(C)c1C(=O)NCCCN1CCN(c2ccccc2F)CC1,i,i,i,i,i,i
COc1ccc(-n2c3c(cc(C(=O)NNc4ccccc4)c2=O)C(=O)CC(C)(C)C3)cc1,i,2.1,i,i,i,i
Cc1cccc(C(=O)Nc2nnc(SCC(=O)Nc3ccc4c(c3)oc3ccccc34)s2)c1,i,i,i,i,i,i
C#CCNC(=O)C1=C[C@H](c2ccccc2)[C@@H](CCCO)[C@H](OCC)O1,i,i,i,i,nt,i
O=C1N(CCCN2C(=O)C3(OCCO3)c3ccccc32)c2ccccc2C12OCCO2,i,i,i,i,i,i
Cc1cc(C)cc(C(=O)Nc2ccc(N3CCCC3)cc2)c1,i,i,i,i,i,i
O=C(OCc1ccc(Cl)c(Cl)c1)c1cnccn1,i,i,270,i,i,i
Cc1ccc(/C=N/NC(=O)CNC(=O)Cc2ccccc2)o1,i,i,i,i,i,i
CCOC(=O)N1CCN(C(=O)c2ccccc2CCc2ccccc2)CC1,i,i,i,i,87,i
Fc1ccc(N2CCN(c3ccc4c(C(F)(F)F)cc(C(F)(F)F)nc4n3)CC2)cc1,i,i,i,i,i,92
COc1ccccc1C(=O)Nc1nnc(SCC(=O)Nc2ccc3c(c2)oc2ccccc23)s1,i,i,811,i,i,i
COc1ccc(-n2c3c(cc(C(=O)N4CCN(CCO)CC4)c2=O)C(=O)CC(C)(C)C3)cc1,i,i,i,i,i,i
SMILES,PMI act,PMI act satM6P,GSH fluor,Diaphorase act,NCF1 inh,Avidin bead fluor
CC(=O)Nc1ccc(NC(=O)COc2cccc3c2OC(C)(C)C3)cc1,i,i,i,i,i,58
CCOCCCNC(=S)NCCCNc1nc2c(C)c(C)ccc2cc1C#N,i,2.1,i,i,i,i
CCOc1cc(/C=N/NC(=O)CCn2nc(C)cc2C)ccc1O,nt,nt,nt,nt,i,i
O=C(CSc1nccn1-c1ncc(C(F)(F)F)cc1Cl)c1ccc(Br)cc1,i,i,i,i,i,i
Nc1c(C(=O)C2CC2)sc2nc(-c3ccccc3)cc(C(F)(F)F)c12,i,2,126,i,i,i
CCOC(=O)N1CCC(=NNS(=O)(=O)c2cccc([N+](=O)[O-])c2)CC1,i,2.1,i,i,i,i
S=C1NC2=C(CCC/C2=C\c2ccccc2)C(c2ccccc2)N1 (centres undefined),i,2.4,i,i,i,i
Cc1ccc(O)c(C(=O)c2cc(C(=O)NCCc3ccccc3)c(=O)n(CCc3ccccc3)c2)c1,i,i,i,i,i,i
Cc1ccc(C(=O)N/C(=C\C=C\c2ccccc2)C(=O)NCc2ccco2)cc1,i,i,i,i,i,i
